An excerpt weighted towards active compounds, which were near 4.8% of everything screened.
FLuc inhib CS: firefly luciferase enzyme inhibitors, primary screen, artefact control for luciferase-based inhibitor screens, biochemical, luminescence, ATPLite; Luciferin 4-monooxygenase (Photinus pyralis), P08659; 10 min; inhibition, % at 10 µM; 1.5% of 200,000 active;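 active = inhibition above about 50% when tested at 10 µM, limit read from the data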
Target sequence (P08659 whole entry, looked up): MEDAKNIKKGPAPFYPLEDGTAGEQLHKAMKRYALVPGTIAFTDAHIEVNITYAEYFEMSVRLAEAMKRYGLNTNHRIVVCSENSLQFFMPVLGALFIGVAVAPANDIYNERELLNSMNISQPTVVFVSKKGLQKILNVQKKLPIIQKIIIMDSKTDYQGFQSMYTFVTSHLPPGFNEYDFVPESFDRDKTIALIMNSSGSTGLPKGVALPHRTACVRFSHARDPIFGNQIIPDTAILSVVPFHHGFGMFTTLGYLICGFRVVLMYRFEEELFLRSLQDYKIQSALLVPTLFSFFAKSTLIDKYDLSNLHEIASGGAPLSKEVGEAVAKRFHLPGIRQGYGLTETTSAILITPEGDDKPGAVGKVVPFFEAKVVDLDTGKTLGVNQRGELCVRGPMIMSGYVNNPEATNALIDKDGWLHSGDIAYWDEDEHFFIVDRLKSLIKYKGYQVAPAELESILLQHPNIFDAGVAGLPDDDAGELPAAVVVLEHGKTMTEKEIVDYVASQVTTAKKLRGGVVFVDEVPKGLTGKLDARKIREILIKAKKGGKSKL
FLuc stim CS: FLuc activators, initial screening, artefact control for FLuc-dependent activation tests, biochemical, ATPlite luminescence; 200,000 tested, under 10 active; Luciferin 4-monooxygenase (Photinus pyralis), P08659; ATPlite luciferase biochemical, 10 min; 0 = ATP-free wells, 1 = DMSO control; activation factor at 10 µM;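 active = luciferase activation factor, scaled between plate controls, of at least 2 with compound at 10 µM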
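System: cell-free luciferase reagent; medium: PBS as buffer for the ATP substrate; doses: test compounds dosed from 2 mM stocks in 100% DMSO; incubation: 10 min, room temperature; measured by: luminescence from luciferase reaction; read-out: luciferase activation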
STAT1 activator: STAT1 signaling activators, primary screen, cell-based, HTS, luciferase reporter; AID 932, 2007; 2.6% of 200,000 active; activation (% of control), % at 5.5 µM; NIH 3T3 STAT1-luciferase reporter, IFN-gamma, luminescence; 100% = IFN-gamma alone, no compound;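 active = activation above the screen-wide mean activation plus 3 SD, cut at about 130% in these data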
APP 5UTR inh: inhibitors of APP translation via 5'UTR reporter, primary screen, APP 5'UTR luciferase, SH-SY5Y cells; SH-SY5Y APP 5'UTR-luciferase reporter, luminescence; inhibition, % at 2 µM; 0.82% of 190,000 active; AID 1285, 2008;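 active = inhibition above a set limit, derived from the sample mean plus 3 SD, cut at about 45% in these data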
APP 5'UTR act: activators of APP 5'UTR luciferase reporter, primary screen, SH-SY5Y cells | SH-SY5Y APP 5'UTR luciferase reporter, luminescence; zero percent = DMSO vehicle wells | 1% of 190,000 active | AID 1276, 2008 | activation, % at 2 µM;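 active = activation above a set limit, based on mean plus 3 SD of controls, cut at about 140% in these data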
NF-kB neuron act: activators of NF-kB expression in neurons, primary screen, cell-based, HTS | human neuronal cells, NF-kB reporter expression; hits give high values | 1.6% of 190,000 active | fold change at 12.5 µM; in the data active = fold change above about 3.3
Of the large screens only hits and unclear results are named; the others gave an inactive call.

CCc1ccc(C(=O)NCc2cnn(C)c2)s1	none
COc1cc(OC)c2nc(C)c3c(c2c1)N(c1ccc(O)cc1)CC3	none
O=C(NCCC1=CCCCC1)Nc1ccc2nsnc2c1	STAT1 activator 133.2, APP 5'UTR act 165.0, NF-kB neuron act 6.44
COc1ccc(C(=O)Nc2cc3c(cc2Cl)OCCCO3)cc1	STAT1 activator 137, NF-kB neuron act 4.3
CCNc1cc(N2CCCC2)ccc1[N+](=O)[O-]	none
CN(C)S(=O)(=O)c1ccc(NC(=O)COC(=O)C2CC3CCCC(C2)C3=O)cc1 (configuration not stated)	none
O=C(Nc1ccc(Cl)cc1)N1CCC(c2ccccc2)C1 (configuration not stated)	FLuc inhib CS 64, STAT1 activator 146, APP 5'UTR act 169, NF-kB neuron act 6.2
O=C(COC(=O)CCC(=O)c1cccs1)NC1CC1	none
Cc1ccc(C(=O)CC(=O)c2cc(Cl)ccc2O)cc1	NF-kB neuron act 4.3
Cc1cc(C)c2ccc(N)nc2c1O	APP 5UTR inh 65.7
CC(=O)c1cc2c(cc1NC(=O)c1cc(C)nn1-c1ccccc1)OCO2	APP 5UTR inh 59
Cc1cc2nc3c(c(=O)n2[nH]1)CCCC3	none
C/C(=N\N1C(=O)c2ccccc2NC1c1ccco1)c1ccccc1O (configuration not stated)	NF-kB neuron act 6.6
Cc1ccc2nc(-c3ccc(NC(=O)COC(=O)c4ccc(=O)[nH]c4)cc3)sc2c1	FLuc inhib CS 50, STAT1 activator 135, APP 5'UTR act 165, NF-kB neuron act 6.5
N#Cc1cnn2c(-c3ccc(Cl)cc3Cl)ccnc12	none
COc1ccc(-n2nc3cc(C)c(N)c(Br)c3n2)cc1	STAT1 activator 168, APP 5'UTR act 185, NF-kB neuron act 6.3
Cc1cc(C(=O)NCC(C)C)c2ccccc2n1	FLuc inhib CS 60.1
CN1/C(=C/C(=O)c2cccs2)Sc2ccccc21	FLuc inhib CS 77, STAT1 activator 140, NF-kB neuron act 5.3
Cc1cc(C=C2C(=O)c3ccccc3C2=O)c(C)n1C	NF-kB neuron act 6.3
CCCS(=O)(=O)c1nnnn1-c1cccc(OC)c1	APP 5UTR inh 61.8
Cc1nn(-c2ccccn2)c2c1-c1nc(N3CCOCC3)ncc1CC2	none
COc1ccc(N2CC(C(=O)N/N=C/c3ccc([N+](=O)[O-])cc3)CC2=O)cc1 (configuration not stated)	none
C/C(=N\NC(=O)c1cc(C)nc2ccccc12)c1ccco1	none
c1cc(-c2nnc(-c3ccncc3)o2)ccn1	none
COc1ccc(-n2cnc3c(cnn3CCC#N)c2=N)cc1	none
O=c1c2c(nc3cc(-c4ccccc4)[nH]n13)CCC2	FLuc inhib CS 60.8, STAT1 activator 134.8, NF-kB neuron act 3.69
CCC(=O)c1cn(CC(=O)OC)c2ccccc12	APP 5UTR inh 68
Cc1ccccc1C(=O)NNC(=O)c1ccc(F)cc1	none
Cc1ccc(S(=O)(=O)Nc2ccccc2-c2ccccc2)cc1	APP 5UTR inh 90
CCOc1ccc(-c2cc(N3C(=O)Nc4ccccc4N3O)on2)cc1	FLuc inhib CS 76
Cn1c(SCC(=O)NNC(=O)Cc2ccccc2)nc2ccccc2c1=O	none
Cc1cc(=O)oc(C)c1C(=O)NCc1cccnc1	none
COc1cc(/C=C2\CCc3ccccc3C2=O)cc(OC)c1OC	none
COC(=O)C1(C)CN(S(=O)(=O)c2ccc(C)cc2)c2cc(OC)ccc2C1=O (configuration not stated)	none
C/C(=N\NC(N)=O)c1ccc(-n2ccnc2)cc1	none
COc1cc2cc(/C=C/C(=O)c3ccco3)c(Cl)nc2cc1OC	APP 5UTR inh 50
O=c1c2ccccc2[nH]c(=S)n1Cc1cccnc1	APP 5UTR inh 56
COc1ccc(-c2cn3nc4c(nc3n2)CCCC4)cc1	FLuc inhib CS 68
CCc1ccc(OCC(=O)Nc2ncn[nH]2)cc1	none
c1ccc2ncc(-n3cnnn3)cc2c1	none
Cc1cc2cc(CNC(=S)Nc3ccc(OC(F)(F)F)cc3)ccc2[nH]1	none
COc1cc2ccccc2cc1-c1nnc(COc2ccccc2)o1	none
CCc1ccc(OCC(=O)N/N=C(\C)c2ccc(-n3ccnc3)cc2)cc1	FLuc inhib CS 72
Cc1ccc(-n2ncc3c(NCc4ccccc4)ncnc32)cc1	STAT1 activator 136.5
CCOC(=O)c1ccccc1NC(=O)Cn1c(-c2nonc2N)nc2ccccc21	APP 5UTR inh 94.4
c1ccc2c(NCCCN3CCOCC3)c3ccccc3nc2c1	STAT1 activator 180, APP 5UTR inh 63
CCOC(=O)c1cccc(NC(=O)Nc2ccc(OCC)cc2)c1	none
O=C(NC12CC3CC(CC(C3)C1)C2)c1ccc(COc2ccc(Cl)cc2[N+](=O)[O-])o1	none
COc1ccc(OCC(=O)N/N=C2\CCCc3ccccc32)cc1	none
CNC(=S)NNC(=O)Cc1ccc(OC)c(OC)c1	none
Cc1cc(C(=O)N2CCCC(C(=O)c3ccc4ccccc4c3)C2)n(C)n1 (configuration not stated)	none
CCCCN(C)CCC(=O)Nc1ccc2c(c1)CCC2	none
Cc1ccc2nc3ccc(N4CCCCCCC4)nn3c(=O)c2c1	FLuc inhib CS 62.3, STAT1 activator 143.6
O=C(Nc1cc2c(cc1Br)OCCCO2)c1ccccc1	STAT1 activator 146
COc1cccc(-c2cc(C(=O)Nc3ccc([N+](=O)[O-])cn3)c3ccccc3n2)c1	none
O=C(O)C1C2CCC(C2)C1C(=O)Nc1nc2ccccc2s1 (configuration not stated)	none
CCc1ccc(C2=NN(C(=O)OC)C(O)(C(F)(F)F)C2)cc1 (configuration not stated)	FLuc inhib CS 73, APP 5'UTR act 136
Cc1ccc(S(=O)(=O)Nc2ccnc3ccccc23)cc1	none
CCSc1nc2ccc(C)cc2cc1C#N	none
O=C(NCc1ccco1)c1ccc([N+](=O)[O-])o1	NF-kB neuron act 5.6
CC1Cc2ccccc2N1C(=O)CSc1nnc(Cc2ccccc2)n1CCc1ccccc1 (configuration not stated)	none
CCn1c(C)nc2cc(C(=O)NNC(=S)NC(=O)c3ccccc3)ccc21	none
O=C(/C=C/Nc1ccc(F)cc1F)c1ccco1	FLuc inhib CS 97.4, APP 5'UTR act 151.9, NF-kB neuron act 4.89
COc1ccc(S(=O)(=O)CCC(=O)Nc2cccc(OC)c2)cc1	none
CCCCOC1(c2ccccc2)NC(=S)NN=C1c1ccccc1 (configuration not stated)	none

Screening results: PubChem, several laboratories
